{"source": "ChEMBL document CHEMBL4261600", "about": "(Eur J Med Chem, 2018)", "key": {"COLO 205": {"test_system": "COLO 205", "test": "Antiproliferative activity against human COLO205 cells after 72 hrs by Celltiter-Glo assay", "format": "functional", "conditions": "COLO 205, 72 h", "outline": "(§1)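 Cells seeded at 3000/well in 96-well plates, exposed to serially diluted compound for 72 h at 37 °C, 5% CO2. Viability read by CellTiter-Glo luminescence and normalized to DMSO control. GI50 derived from curve fit, mean of three independent measurements. Culture media: DMEM/10% FBS for adherent lines; IMDM for MV4-11 and MEC-1/2; RPMI 1640 for suspension lines and CHL.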"}, "U-937": {"test_system": "U-937", "test": "Antiproliferative activity against human U937 cells after 72 hrs by Celltiter-Glo assay", "format": "functional", "conditions": "U-937, 72 h", "outline": "as §1"}, "HL-60": {"test_system": "HL-60", "test": "Induction of apoptosis in human HL60 cells assessed as decrease in c-MYC level after 2 hrs by immunoblotting analysis", "format": "functional, cell-based"}, "Homo sapiens [1]": {"organism": "Homo sapiens", "test": "Induction of apoptosis in human MEC1 cells assessed as decrease in XIAP level up to 3 uM after 2 hrs by immunoblotting analysis", "format": "functional, cell-based"}, "[2]": {"test": "Half life in Sprague-Dawley rat at 20 mg/kg, po by LC-MS/MS analysis", "format": "ADME, organism-based", "conditions": "in vivo"}, "[3]": {"test": "MRT (0 to infinity) in Sprague-Dawley rat at 3 mg/kg, iv by LC-MS/MS analysis", "format": "ADME, organism-based", "conditions": "in vivo"}, "[4]": {"molecular_target": "5'-AMP-activated protein kinase catalytic subunit alpha-2 (Homo sapiens) (UniProt P54646)", "test": "Binding affinity to wild-type human partial length AMPK alpha2 (M1 to E306 residues) expressed in bacterial expression system assessed as remaining unbound target protein level at 1000 nM by Kinomescan method relative to control", "outline": "(§2)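 Profiled in a KINOMEscan binding panel with the inhibitor at a single concentration of 1 μM. Binding to each kinase was read out as percent of control, relative to a DMSO control. Strong binders were defined as those with a percent control value below 1.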"}, "[5]": {"molecular_target": "Cyclin-dependent kinase-like 5 (Homo sapiens) (UniProt O76039)", "sequence (O76039 whole entry, the tested form may be a part)": "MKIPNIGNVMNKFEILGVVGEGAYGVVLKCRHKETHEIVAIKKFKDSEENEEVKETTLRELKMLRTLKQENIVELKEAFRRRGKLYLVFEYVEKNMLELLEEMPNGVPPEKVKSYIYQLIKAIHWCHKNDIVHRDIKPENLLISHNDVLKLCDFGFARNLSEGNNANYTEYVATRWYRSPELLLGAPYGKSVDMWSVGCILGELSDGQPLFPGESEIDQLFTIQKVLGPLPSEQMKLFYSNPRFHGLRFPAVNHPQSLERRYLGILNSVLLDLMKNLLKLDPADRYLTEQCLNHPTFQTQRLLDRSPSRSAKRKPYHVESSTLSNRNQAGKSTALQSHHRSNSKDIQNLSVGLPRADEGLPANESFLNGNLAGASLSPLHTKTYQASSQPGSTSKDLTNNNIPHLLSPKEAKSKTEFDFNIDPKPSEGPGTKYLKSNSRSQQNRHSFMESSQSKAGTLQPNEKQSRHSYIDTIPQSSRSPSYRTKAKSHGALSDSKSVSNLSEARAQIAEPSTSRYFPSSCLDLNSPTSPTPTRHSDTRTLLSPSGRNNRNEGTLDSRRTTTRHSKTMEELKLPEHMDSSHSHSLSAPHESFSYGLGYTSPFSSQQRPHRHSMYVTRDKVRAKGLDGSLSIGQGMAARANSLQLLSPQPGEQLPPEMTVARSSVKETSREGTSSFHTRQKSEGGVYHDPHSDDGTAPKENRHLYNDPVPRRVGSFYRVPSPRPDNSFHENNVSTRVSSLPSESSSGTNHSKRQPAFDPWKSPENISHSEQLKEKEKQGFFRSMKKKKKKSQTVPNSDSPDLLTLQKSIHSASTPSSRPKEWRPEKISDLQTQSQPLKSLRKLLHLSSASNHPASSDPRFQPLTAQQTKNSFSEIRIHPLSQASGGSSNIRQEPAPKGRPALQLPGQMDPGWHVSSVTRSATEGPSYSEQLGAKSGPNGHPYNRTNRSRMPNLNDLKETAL", "test": "Binding affinity to wild-type human partial length CDKL5 (M1 to S337 residues) expressed in mammalian expression system assessed as remaining unbound target protein level at 1000 nM by Kinomescan method relative to control", "outline": "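KINOMEscan competition binding profile across a panel of 468 kinases and mutants, with the inhibitor tested at a single concentration of 1 μM. Binding is reported as percent of control, meaning signal relative to a DMSO control.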"}, "[6]": {"molecular_target": "Tyrosine-protein kinase CSK (Homo sapiens) (UniProt P41240)", "sequence (P41240 2-450 limits assumed)": "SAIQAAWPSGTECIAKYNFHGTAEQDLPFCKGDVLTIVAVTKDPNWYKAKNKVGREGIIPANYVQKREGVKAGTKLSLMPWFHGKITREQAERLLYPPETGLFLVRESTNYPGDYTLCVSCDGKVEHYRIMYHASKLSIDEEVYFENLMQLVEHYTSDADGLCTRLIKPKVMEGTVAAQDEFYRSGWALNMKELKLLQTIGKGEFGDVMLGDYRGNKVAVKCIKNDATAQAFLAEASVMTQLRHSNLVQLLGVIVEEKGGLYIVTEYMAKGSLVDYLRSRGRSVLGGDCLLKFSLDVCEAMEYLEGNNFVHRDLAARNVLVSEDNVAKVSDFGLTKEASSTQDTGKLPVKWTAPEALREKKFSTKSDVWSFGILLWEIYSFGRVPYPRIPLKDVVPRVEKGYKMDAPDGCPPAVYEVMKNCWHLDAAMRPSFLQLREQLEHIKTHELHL", "test": "Binding affinity to wild-type human full length CSK (M1 to L450 residues) expressed in bacterial expression system assessed as remaining unbound target protein level at 1000 nM by Kinomescan method relative to control", "outline": "(§3)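 KINOMEscan competitive binding profile at 1 μM inhibitor. Remaining target binding reported as percent of DMSO control.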"}, "[7]": {"molecular_target": "Casein kinase I isoform delta (Homo sapiens) (UniProt P48730)", "sequence (P48730 whole entry, looked up, the tested form may be a part, canonical isoform)": "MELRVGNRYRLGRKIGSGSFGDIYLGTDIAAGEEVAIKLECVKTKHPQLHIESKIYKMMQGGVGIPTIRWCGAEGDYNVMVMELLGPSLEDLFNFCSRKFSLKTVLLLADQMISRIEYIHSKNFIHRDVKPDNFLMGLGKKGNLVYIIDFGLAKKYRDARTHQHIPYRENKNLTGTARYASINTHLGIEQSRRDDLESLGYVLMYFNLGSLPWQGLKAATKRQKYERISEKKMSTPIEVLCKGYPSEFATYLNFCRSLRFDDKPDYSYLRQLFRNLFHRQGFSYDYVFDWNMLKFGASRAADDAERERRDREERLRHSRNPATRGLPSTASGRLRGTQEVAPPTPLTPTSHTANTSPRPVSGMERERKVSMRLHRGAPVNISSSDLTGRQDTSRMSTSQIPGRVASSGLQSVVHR", "test": "Binding affinity to wild-type human full length CSNK1D (M1 to K409 residues) expressed in bacterial expression system assessed as remaining unbound target protein level at 1000 nM by Kinomescan method relative to control", "outline": "as §3"}, "[8]": {"molecular_target": "Receptor tyrosine-protein kinase erbB-2 (Homo sapiens) (UniProt P04626)", "test": "Binding affinity to wild-type human partial length ERBB2 (K646 to V1225 residues) expressed in mammalian expression system assessed as remaining unbound target protein level at 1000 nM by Kinomescan method relative to control"}, "[9]": {"molecular_target": "Tyrosine-protein kinase Fgr (Homo sapiens) (UniProt P09769)", "sequence (P09769 2-529 limits assumed)": "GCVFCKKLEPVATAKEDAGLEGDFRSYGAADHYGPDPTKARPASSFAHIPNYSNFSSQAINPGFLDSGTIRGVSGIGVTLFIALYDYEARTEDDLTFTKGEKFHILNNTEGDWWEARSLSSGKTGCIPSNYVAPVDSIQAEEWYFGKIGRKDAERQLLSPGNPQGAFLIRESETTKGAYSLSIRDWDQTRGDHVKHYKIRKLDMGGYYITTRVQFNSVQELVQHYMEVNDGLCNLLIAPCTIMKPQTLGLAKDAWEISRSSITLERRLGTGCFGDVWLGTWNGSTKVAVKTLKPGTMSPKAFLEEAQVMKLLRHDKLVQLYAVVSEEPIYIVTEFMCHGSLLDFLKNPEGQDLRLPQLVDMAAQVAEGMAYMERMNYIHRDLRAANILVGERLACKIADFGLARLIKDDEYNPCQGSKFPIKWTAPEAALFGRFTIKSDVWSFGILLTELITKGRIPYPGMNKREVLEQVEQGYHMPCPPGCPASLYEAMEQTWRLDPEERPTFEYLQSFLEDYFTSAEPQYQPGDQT", "test": "Binding affinity to wild-type human partial length FGR (L233 to T529 residues) expressed in bacterial expression system assessed as remaining unbound target protein level at 1000 nM by Kinomescan method relative to control"}, "[10]": {"molecular_target": "Serine/threonine-protein kinase ICK (Homo sapiens) (UniProt Q9UPZ9)", "test": "Binding affinity to wild-type human partial length ICK (M1 to P314 residues) expressed in mammalian expression system assessed as remaining unbound target protein level at 1000 nM by Kinomescan method relative to control", "outline": "(§4)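 KINOMEscan binding panel of 468 kinases/mutants. Inhibitor was tested at a single concentration of 1 μM. Binding is reported as percent of control, defined relative to a DMSO control.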"}, "[11]": {"test_system": "Mast/stem cell growth factor receptor Kit (Homo sapiens), P10721 [D816H]", "test": "Binding affinity to human partial length KIT D816H mutant (I571 to D952 residues) expressed in mammalian expression system assessed as remaining unbound target protein level at 1000 nM by Kinomescan method relative to control", "outline": "(§5)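 KINOMEscan competition-binding profiling across the panel of 468 kinases and mutants, with inhibitor tested at 1 μM. Binding is expressed as percent of control, with DMSO as the reference control.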"}, "[12]": {"molecular_target": "Mitogen-activated protein kinase kinase kinase 9 (Homo sapiens) (UniProt P80192)", "test": "Binding affinity to wild-type human partial length MLK1 (V88 to W426 residues) expressed in bacterial expression system assessed as remaining unbound target protein level at 1000 nM by Kinomescan method relative to control", "outline": "as §4"}, "[13]": {"molecular_target": "Serine/threonine-protein kinase MRCK beta (Homo sapiens) (UniProt Q9Y5S2)", "test": "Binding affinity to wild-type human partial length MRCKB (L56 to S417 residues) expressed in bacterial expression system assessed as remaining unbound target protein level at 1000 nM by Kinomescan method relative to control"}, "[14]": {"molecular_target": "Myosin-IIIb (Homo sapiens) (UniProt Q8WXR4)", "sequence (Q8WXR4 whole entry, the tested form may be a part)": "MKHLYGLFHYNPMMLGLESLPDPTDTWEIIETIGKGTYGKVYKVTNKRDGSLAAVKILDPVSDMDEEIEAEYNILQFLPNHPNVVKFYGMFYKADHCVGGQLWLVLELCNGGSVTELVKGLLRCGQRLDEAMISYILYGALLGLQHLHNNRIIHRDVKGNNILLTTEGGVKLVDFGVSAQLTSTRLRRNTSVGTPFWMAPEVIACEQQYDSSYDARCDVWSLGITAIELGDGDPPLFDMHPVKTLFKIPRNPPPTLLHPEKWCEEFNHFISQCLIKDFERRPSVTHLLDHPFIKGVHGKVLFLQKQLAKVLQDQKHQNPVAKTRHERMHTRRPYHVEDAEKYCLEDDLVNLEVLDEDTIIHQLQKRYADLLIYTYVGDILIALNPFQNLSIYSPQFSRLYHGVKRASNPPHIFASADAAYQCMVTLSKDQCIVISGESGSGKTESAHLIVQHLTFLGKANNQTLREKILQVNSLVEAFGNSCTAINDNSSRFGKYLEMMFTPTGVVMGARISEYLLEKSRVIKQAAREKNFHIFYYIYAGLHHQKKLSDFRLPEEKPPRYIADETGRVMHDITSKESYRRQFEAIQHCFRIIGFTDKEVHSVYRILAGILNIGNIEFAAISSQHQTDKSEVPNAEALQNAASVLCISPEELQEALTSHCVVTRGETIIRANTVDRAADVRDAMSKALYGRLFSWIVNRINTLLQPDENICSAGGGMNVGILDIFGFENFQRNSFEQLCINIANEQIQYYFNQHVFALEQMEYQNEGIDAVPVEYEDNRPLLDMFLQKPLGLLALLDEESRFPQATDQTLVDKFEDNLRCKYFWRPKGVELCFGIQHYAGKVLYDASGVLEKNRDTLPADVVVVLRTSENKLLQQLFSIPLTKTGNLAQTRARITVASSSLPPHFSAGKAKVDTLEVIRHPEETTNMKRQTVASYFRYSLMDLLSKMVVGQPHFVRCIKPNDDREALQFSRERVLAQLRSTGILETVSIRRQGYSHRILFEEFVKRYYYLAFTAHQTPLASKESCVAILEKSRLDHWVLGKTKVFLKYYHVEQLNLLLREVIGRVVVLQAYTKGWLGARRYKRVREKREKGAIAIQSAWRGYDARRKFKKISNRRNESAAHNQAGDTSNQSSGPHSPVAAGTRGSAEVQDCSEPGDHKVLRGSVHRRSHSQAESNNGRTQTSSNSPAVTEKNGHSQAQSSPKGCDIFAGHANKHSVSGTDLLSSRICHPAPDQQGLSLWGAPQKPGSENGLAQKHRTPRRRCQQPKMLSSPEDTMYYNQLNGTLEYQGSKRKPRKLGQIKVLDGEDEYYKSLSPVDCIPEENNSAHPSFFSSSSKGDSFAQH", "test": "Binding affinity to wild-type human partial length MYO3B (M1 to D357 residues) expressed in bacterial expression system assessed as remaining unbound target protein level at 1000 nM by Kinomescan method relative to control"}, "[15]": {"molecular_target": "Cyclin-dependent kinase 2 homolog (Plasmodium falciparum (isolate 3D7)) (UniProt P61075)", "sequence (P61075 whole entry, the tested form may be a part)": "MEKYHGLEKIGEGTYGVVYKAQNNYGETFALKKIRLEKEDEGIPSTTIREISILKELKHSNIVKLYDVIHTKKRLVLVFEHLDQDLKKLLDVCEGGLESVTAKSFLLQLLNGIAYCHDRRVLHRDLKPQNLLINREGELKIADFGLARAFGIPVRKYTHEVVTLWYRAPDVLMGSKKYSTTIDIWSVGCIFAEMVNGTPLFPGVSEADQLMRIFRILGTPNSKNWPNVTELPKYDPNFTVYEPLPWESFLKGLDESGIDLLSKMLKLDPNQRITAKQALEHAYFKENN", "test": "Binding affinity to wild-type Plasmodium falciparum full length PK5 (M1 to N288 residues) expressed in mammalian expression system assessed as remaining unbound target protein level at 1000 nM by Kinomescan method relative to control", "outline": "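Single-point competition binding screen across a panel of 468 kinases and mutants, with the inhibitor at 1 μM. Binding is read out as percent of a DMSO control, and targets below 1 percent control were classed as strong binders.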"}, "[16]": {"test_system": "Phosphatidylinositol 4,5-bisphosphate 3-kinase catalytic subunit alpha isoform (Homo sapiens), P42336 [I800L]", "sequence (P42336 whole entry I800L, the tested form may be a part, canonical isoform)": "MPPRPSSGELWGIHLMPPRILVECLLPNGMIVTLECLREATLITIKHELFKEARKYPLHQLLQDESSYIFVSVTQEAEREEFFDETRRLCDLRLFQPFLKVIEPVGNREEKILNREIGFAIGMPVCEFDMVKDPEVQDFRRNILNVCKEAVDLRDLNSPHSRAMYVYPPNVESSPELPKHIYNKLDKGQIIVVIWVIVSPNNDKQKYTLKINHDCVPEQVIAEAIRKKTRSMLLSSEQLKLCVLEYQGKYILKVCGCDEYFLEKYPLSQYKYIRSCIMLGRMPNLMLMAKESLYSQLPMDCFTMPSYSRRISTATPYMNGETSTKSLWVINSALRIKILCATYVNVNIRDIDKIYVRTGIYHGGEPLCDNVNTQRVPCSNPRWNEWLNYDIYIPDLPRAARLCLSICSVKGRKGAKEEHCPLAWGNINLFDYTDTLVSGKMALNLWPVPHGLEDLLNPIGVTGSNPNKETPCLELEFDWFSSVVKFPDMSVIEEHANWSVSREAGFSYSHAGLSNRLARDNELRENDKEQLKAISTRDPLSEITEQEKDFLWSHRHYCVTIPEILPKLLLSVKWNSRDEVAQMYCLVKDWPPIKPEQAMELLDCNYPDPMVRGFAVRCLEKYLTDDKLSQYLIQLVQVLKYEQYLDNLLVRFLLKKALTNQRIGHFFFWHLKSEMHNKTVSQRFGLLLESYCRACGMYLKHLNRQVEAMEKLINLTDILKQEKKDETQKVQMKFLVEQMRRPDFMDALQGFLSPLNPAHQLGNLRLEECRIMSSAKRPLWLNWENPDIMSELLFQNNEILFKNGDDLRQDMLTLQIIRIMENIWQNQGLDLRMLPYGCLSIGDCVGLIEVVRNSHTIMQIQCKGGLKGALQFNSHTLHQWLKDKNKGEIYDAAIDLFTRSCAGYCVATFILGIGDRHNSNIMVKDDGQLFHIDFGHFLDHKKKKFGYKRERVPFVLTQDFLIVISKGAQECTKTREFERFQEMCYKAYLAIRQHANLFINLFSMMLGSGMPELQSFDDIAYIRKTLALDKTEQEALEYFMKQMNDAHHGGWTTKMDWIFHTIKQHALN", "test": "Binding affinity to human partial length PIK3CA I800L mutant (R108 to N1068 residues) expressed in mammalian expression system assessed as remaining unbound target protein level at 1000 nM by Kinomescan method relative to control", "outline": "as §5"}, "[17]": {"molecular_target": "Protein-tyrosine kinase 2-beta (Homo sapiens) (UniProt Q14289)", "test": "Binding affinity to wild-type human full length PYK2 (M1 to E967 residues) expressed in bacterial expression system assessed as remaining unbound target protein level at 1000 nM by Kinomescan method relative to control", "outline": "as §2"}, "CDK7/Cyclin H/MNAT1": {"molecular_target": "CDK7/Cyclin H/MNAT1 (Homo sapiens, UniProt P50613)", "test": "Inhibition of recombinant full length His-tagged human CDK7/cyclin H/MNAT1 expressed in baculovirus expression system"}, "Homo sapiens [18]": {"organism": "Homo sapiens", "test": "Selectivity ratio of IC50 for recombinant full length His-tagged human CDK2/CyclinA to IC50 for recombinant full length His-tagged human CDK9/CyclinT1"}}, "note": "Activity calls are given as the source filed them."}
{"smiles": "COCCN[C@H]1CC[C@H](Nc2cc(-c3csc(NCC4(C#N)CCOCC4)n3)c(Cl)cn2)CC1", "values": [{"measurement": "GI50", "setting": "COLO 205", "value": 14, "unit": "nM"}, {"measurement": "GI50", "setting": "U-937", "value": 2, "unit": "nM"}, {"measurement": "Activity", "setting": "HL-60", "value": "Dose-dependent effect"}, {"measurement": "Activity", "setting": "Homo sapiens [1]", "value": "inactive"}, {"measurement": "half-life", "setting": "[2]", "value": 3.37, "unit": "h"}, {"measurement": "MRT inf", "setting": "[3]", "value": 6.33, "unit": "h"}, {"measurement": "Activity", "setting": "[4]", "value": 100, "unit": "%"}, {"measurement": "Activity", "setting": "[5]", "value": 21, "unit": "%"}, {"measurement": "Activity", "setting": "[6]", "value": 95, "unit": "%"}, {"measurement": "Activity", "setting": "[7]", "value": 66, "unit": "%"}, {"measurement": "Activity", "setting": "[8]", "value": 97, "unit": "%"}, {"measurement": "Activity", "setting": "[9]", "value": 90, "unit": "%"}, {"measurement": "Activity", "setting": "[10]", "value": 40, "unit": "%"}, {"measurement": "Activity", "setting": "[11]", "value": 72, "unit": "%"}, {"measurement": "Activity", "setting": "[12]", "value": 86, "unit": "%"}, {"measurement": "Activity", "setting": "[13]", "value": 100, "unit": "%"}, {"measurement": "Activity", "setting": "[14]", "value": 82, "unit": "%"}, {"measurement": "Activity", "setting": "[15]", "value": 100, "unit": "%"}, {"measurement": "Activity", "setting": "[16]", "value": 90, "unit": "%"}, {"measurement": "Activity", "setting": "[17]", "value": 90, "unit": "%"}, {"measurement": "IC50", "setting": "CDK7/Cyclin H/MNAT1", "value": 1720, "unit": "nM"}, {"measurement": "Ratio IC50", "setting": "Homo sapiens [18]", "value": "> 1000"}]}
